Laboratory results as given in PubChem BioAssay.
Active and inactive are the calls of the source.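 The calls were made as follows, unless noted: active = inhibition at or above 50% relative to wild type and mutant plate controls; inactive = inhibition below 50%.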

How the values were obtained:
[1] = inhibitors of TNFa-induced NFkB p65 translocation, primary screen, imaging, HUVEC, MLSMR starter and 10KST1 sets (AID 438;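 active = inhibition above 20% together with a positive visual image hit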;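 also: compound added about 3h40 before a 20 min TNFalpha stimulation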;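 as to inhibition: signal is the nuclear over cytoplasmic p65 intensity ratio per well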); details: HUVEC TNFa-induced p65 nuclear translocation; cell count: measured here: nuclei count (cytotoxicity indicator), at 2.08 µM; inhibition: at 2 µM, stronger effect = higher value, 0% TNFa-plus-vehicle, 100% no-TNFa wells
[2] = inhibitors of E-selectin induction by TNFa, primary screen, imaging, HUVEC, immunofluorescence, MLSMR starter and 10KST1 sets (AID 487;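 active = visually confirmed hit in the image check and inhibition above 20%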;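 as to inhibition: signal is fraction of cell area covered by stained E-selectin grains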;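 as to nuclei count: 100% = median nuclei count of all wells on the same plate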); details: HUVEC TNFalpha-induced E-selectin immunofluorescence imaging, at 2 µM; inhibition: stronger effect = higher value; nuclei count: measured here: cell number, toxicity
[3] = DUSP6 inhibitors restoring Erk phosphorylation by chemical complementation, primary imaging in DUSP6-transfected HeLa (AID 609;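 active = compounds giving at least 50% inhibition in the cell-based MKP-3 phosphatase rescue imaging test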;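 as to inhibition: phospho-Erk level distribution per well compared with pooled transfected vehicle control wells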); details: HeLa MKP-3 transfected, phospho-Erk imaging KS statistic, at 10 µM, cells stimulated with TPA for 15 min
[4] = molecular target: Dual specificity protein phosphatase 6 (Homo sapiens) (UniProt Q16828); assay: as above; details: HeLa MKP-3 transfected, phospho-Erk imaging KS statistic; at 10 µM; stronger effect = higher value; cells stimulated with TPA for 15 min
Sequence of Dual specificity protein phosphatase 6 (Homo sapiens) (Q16828 whole entry, looked up): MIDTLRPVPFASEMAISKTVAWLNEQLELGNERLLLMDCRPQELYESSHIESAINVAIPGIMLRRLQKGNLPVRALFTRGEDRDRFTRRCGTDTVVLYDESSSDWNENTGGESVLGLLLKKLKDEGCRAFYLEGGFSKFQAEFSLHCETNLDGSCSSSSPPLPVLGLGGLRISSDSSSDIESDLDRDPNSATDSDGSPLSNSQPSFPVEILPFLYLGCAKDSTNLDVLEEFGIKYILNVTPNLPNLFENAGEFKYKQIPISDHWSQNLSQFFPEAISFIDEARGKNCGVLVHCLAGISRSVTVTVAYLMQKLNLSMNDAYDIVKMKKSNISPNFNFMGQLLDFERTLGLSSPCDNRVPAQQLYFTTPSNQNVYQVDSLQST

[5] = molecular target: Voltage-gated potassium channel subunit beta-2 (Rattus norvegicus) (UniProt P62483); assay: KvBeta enzyme negative modulators, primary screen, biochemical, NADPH fluorescence (AID 622;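 active = fluorescence slope higher than the sample average by over 3 SD, cut at about -0.22 in these data, passing the limit was not always enough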;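 also: slope of raw intensity against log time taken from 70 to 1610 s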); details: recombinant KvBeta, 4-cyanobenzaldehyde reduction, at 10 µM, stronger effect = higher value
Sequence of Voltage-gated potassium channel subunit beta-2 (Rattus norvegicus) (P62483 whole entry, looked up): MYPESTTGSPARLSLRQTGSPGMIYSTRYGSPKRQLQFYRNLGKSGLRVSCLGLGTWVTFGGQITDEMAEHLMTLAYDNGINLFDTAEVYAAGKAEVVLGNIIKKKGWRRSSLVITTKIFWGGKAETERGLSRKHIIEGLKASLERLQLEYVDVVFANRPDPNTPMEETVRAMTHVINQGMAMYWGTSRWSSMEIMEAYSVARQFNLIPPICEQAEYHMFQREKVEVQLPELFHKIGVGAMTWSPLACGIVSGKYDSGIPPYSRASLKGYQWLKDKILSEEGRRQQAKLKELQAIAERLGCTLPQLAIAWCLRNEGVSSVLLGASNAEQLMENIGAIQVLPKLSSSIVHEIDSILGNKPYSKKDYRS

[6] = molecular target: Voltage-gated potassium channel subunit beta-2 (Rattus norvegicus) (UniProt P62483); assay: KvBeta positive modulators, primary screen, biochemical, NADPH fluorescence (AID 623;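 active = NADPH fluorescence slope more negative than the mean of all samples by about 3 SD, 99.7% confidence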;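 also: fluorescence intensity change per second fitted from 20 to 320 s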); details: Recombinant KvBeta, NADPH fluorescence decrease slope, 10 min; at 10 µM; stronger effect = lower value
[7] = molecular target: Muscarinic acetylcholine receptor M4 (Homo sapiens) (UniProt P08173); assay: compounds altering M4/GIRK thallium flux, either direction, primary screen, M4 allosteric agonist project, cell-based, HEK293 M4/GIRK, BTC-AM (AID 625;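 active = fluorescence slope after compound addition differing from the mean of all tested samples at 99.7% confidence, mostly higher but some lower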;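 also: thallium influx through GIRK channels coupled to M4 in HEK293 cells with BTC-AM dye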); details: at 10 µM, actives lie on both sides
Sequence of Muscarinic acetylcholine receptor M4 (Homo sapiens) (P08173 whole entry, looked up): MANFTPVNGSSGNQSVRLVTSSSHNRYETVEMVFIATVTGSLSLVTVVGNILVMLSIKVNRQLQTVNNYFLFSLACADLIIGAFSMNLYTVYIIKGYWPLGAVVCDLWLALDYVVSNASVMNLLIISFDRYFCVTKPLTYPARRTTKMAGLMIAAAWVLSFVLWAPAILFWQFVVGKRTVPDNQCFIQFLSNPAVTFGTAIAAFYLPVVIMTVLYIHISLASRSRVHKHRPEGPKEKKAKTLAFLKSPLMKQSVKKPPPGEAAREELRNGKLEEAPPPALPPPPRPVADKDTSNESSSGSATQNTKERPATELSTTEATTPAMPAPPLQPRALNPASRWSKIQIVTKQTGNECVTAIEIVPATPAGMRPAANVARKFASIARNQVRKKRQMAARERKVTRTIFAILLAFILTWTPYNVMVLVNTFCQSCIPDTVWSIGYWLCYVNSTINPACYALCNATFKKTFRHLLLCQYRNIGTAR
Method in brief: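 assay system = HEK293 cells with M4 receptor and GIRK channels | medium = pH 7.3 thallium assay buffer | doses = 10 µM final, single point | timing = cells overnight at 37 °C, BTC-AM loading 1 h, reads 2 min total | signal = BTC-AM fluorescence, 1 Hz kinetic reads | read-out = post-addition slope, 15–24 s, of baseline-normalized fluorescence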

[8] = inhibitors of larval lipid processing in zebrafish, primary screen, whole organism, PED6 fluorescence, gall bladder and intestine (AID 686;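 active = a full or partial loss of lipid-probe fluorescence in the fish gall bladder, intestine or both, judged by eye; inactive = no fluorescence loss, or compound toxic to the fish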;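 also: larvae 5 to 7 days old with five fish per well; signal comes from phospholipase A2 cleavage of quenched PED6 carried via bile; overnight exposure to compound and PED6 before scoring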); details: Zebrafish larvae PED6 lipid processing, fluorescence scoring; screened at 20 µM (by protocol)
Method in brief: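 Also added: quenched phospholipase substrate PED6, 100 nM final, ingested by larvae; System: zebrafish larvae, 5-7 d; Quantity: 5 larvae per well; Compound: 20 µM single dose; Schedule: overnight compound and PED6 incubation; Read-out: visual per-well fluorescence inhibition score; Measured by: By-eye fluorescence microscopy; Medium: E3.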

[9] = inhibitors of Chlamydomonas gravitaxis, primary screen, whole organism, Chlamydomonas reinhardtii, WT vs cilia-less mutant, absorbance, 96-well (AID 463189); details: OD600 absorbance, 2 days, at 10 µM, stronger effect = higher value;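 also: 0% = wild type cc124 cells in DMSO and 100% = ciliumless bld1 mutant cells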
[10] = measured here: cell density z-score
[11] = measured here: nuclear c-Myc green intensity z-score
[12] = measured here: nuclear pErk red intensity z-score, stronger effect = higher value

Structure (SMILES) | cell count [1] | inhibition [1] | inhibition [2] | nuclei count [2] [%] | z-score [3, 10] | z-score [3, 11] | z-score [3, 12] | inhibition [4] | fluorescence slope [5] | NADPH fluorescence slope [6] | fluorescence slope [7] | outcome [8] | inhibition [9]
CCC(=O)Nc1c(C#N)c2nc3ccccc3nc2n1C1CCCCC1 | 563 | -4.1% (inactive) | 6.8% (inactive) | 99.6 | 0.5 | -1.07 | -5.03 | -2.09% (inactive) | -0.342 (inactive) | 4.3e-06 (inactive) | 0.00526 (inactive) | inactive | 18.8% (inactive)
CCc1cc(=O)oc2cc(C)c(CN3CCCCC3)c(O)c12 | 612 | -9.1% (inactive) | 31% (inactive) | 182 | -0.916 | -0.125 | 1.01 | -8.95% (inactive) | -0.464 (inactive) | -6.3e-05 (inactive) | 0.00459 (inactive) | inactive | 4.62% (inactive)
O=C(NCCC1=CCCCC1)c1ccc(=O)oc1 | 670 | -1.4% (inactive) | 33.5% (inactive) | 163 | -0.394 | -0.165 | 0.265 | -2.29% (inactive) | -0.448 (inactive) | -0.000197 (inactive) | 0.00522 (inactive) | inactive | 20.7% (inactive)
CCOC(=O)COn1c(=O)c(-c2ccc(OC)c(OC)c2)[n+]([O-])c2ccccc21 | 542 | -6% (inactive) | -40.6% (inactive) | 142 | 0.722 | -0.529 | 0.673 | -1.98% (inactive) | -0.33 (inactive) | -7.7e-06 (inactive) | 0.00588 (inactive) | inactive | 37.5% (inactive)
S=c1[nH]nc(-c2ccco2)n1C1CCCCC1 | 638 | -2.9% (inactive) | 6.6% (inactive) | 143 | -0.759 | -0.86 | -1.13 | -7.67% (inactive) | -0.495 (inactive) | -4e-05 (inactive) | 0.00615 (inactive) | inactive | -19.8% (inactive)
CCCC(=O)Nc1nn(CCC)c2nc3ccccc3cc12 | 632 | -8.1% (inactive) | 7.7% (inactive) | 142 | -0.342 | -1.58 | 0.919 | 2.71% (inactive) | -0.481 (inactive) | -6.7e-05 (inactive) | 0.00673 (inactive) | inactive | 6.78% (inactive)
CC1(C(=O)CSc2n[nH]c(-c3ccccc3Cl)n2)CCC(=O)O1 (centres undefined) | 640 | -3.4% (inactive) | -44.5% (inactive) | 144 | 1.47 | -0.819 | -0.432 | -2.47% (inactive) | -0.482 (inactive) | -7.8e-05 (inactive) | 0.0054 (inactive) | inactive | 3.93% (inactive)
O=C1NCC(COCC2CC=CCC2)O1 (centres undefined) | 574 | -4% (inactive) | 50.9% (inactive) | 136 | 0.151 | -0.463 | -0.815 | 19.4% (inactive) | -0.408 (inactive) | -2.8e-05 (inactive) | 0.0053 (inactive) | inactive | 41.8% (inactive)
CCOC(=O)C1CCN(c2ncnc3c2cnn3-c2ccc(OC)cc2)CC1 | 680 | -2.1% (inactive) | -138% (inactive) | 191 | 0.032 | -0.586 | 0.421 | 13.4% (inactive) | -0.405 (inactive) | -3.9e-05 (inactive) | 0.00612 (inactive) | inactive | -3.46% (inactive)
COC(=O)C(NC(C)=O)(Nc1ccc(Br)cn1)C(F)(F)F (centres undefined) | 555 | 1.7% (inactive) | 54.1% (inactive) | 88.1 | -1.18 | 0.658 | 0.74 | -4.59% (inactive) | -0.471 (inactive) | 3.7e-06 (inactive) | 0.00445 (inactive) | inactive | 4.13% (inactive)
O=C(CN1C(=O)c2ccccc2C1=O)OCN1C(=O)c2ccccc2C1=O | 494 | -4.5% (inactive) | -52.7% (inactive) | 125 | 0.289 | 0.0514 | -0.238 | 3.97% (inactive) | -0.348 (inactive) | -2.7e-06 (inactive) | 0.00658 (inactive) | inactive | -6.56% (inactive)
O=C(Cc1ccccc1)Nc1cccc(-c2nnc(-c3ccco3)o2)c1 | 665 | -8.6% (inactive) | 46.6% (inactive) | 188 | 0.0893 | 1.04 | 1.35 | -9.53% (inactive) | -0.485 (inactive) | -5.1e-05 (inactive) | 0.00851 (inactive) | inactive | -2.78% (inactive)
CCCCC(CCC(=O)Nc1ccc(C(=O)OC)cc1)C(=O)O (centres undefined) | 405 | -4.7% (inactive) | -189% (inactive) | 152 | 0.378 | -1.21 | -0.623 | 14% (inactive) | -0.439 (inactive) | -0.000105 (inactive) | 0.00484 (inactive) | inactive | 25.1% (inactive)
